Screening data as filed in PubChem BioAssay.
TRPC4 PAM = positive allosteric modulators of TRPC4, primary screen, cell-based, mouse TRPC4beta, HEK293 mu-opioid, Fluo-4 calcium; Short transient receptor potential channel 4 (Mus musculus), Q9QUQ5; DAMGO EC20, Fluo-4 Ca2+ flux; hits give high values; B-score at 10 µM; 310,000 compounds, 0.42% hits;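 active means B-score of calcium response area above 5 SD of library B-scores, with initial fluorescence ratio within 5 SD of library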;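 further: B-score of integrated fluorescence ratio over time as area under calcium response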
TRPC4 inh = inhibitors of mouse TRPC4 channel, primary screen, Fluo4 calcium, HEK293 TRPC4beta/mu-opioid cells; DAMGO-evoked Fluo4 calcium flux; hits give low values; B-score at 10 µM; 300,000 compounds, 0.39% hits; AID 2247, 2010;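 active means B-score over 3 SD under the library average, no early fluorescence shift, positive overall ratio signal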
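material = TRPC4beta/mu-opioid receptor HEK293 cell line | probe or stimulus = sequential submaximal and maximal DAMGO stimulation | compound dosing = one concentration per compound | measured by = Fluo4 Ca2+ flux fluorescence | evaluation = integrated fluorescence ratio relative to baseline, converted to per-well B score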
TRPC6 inhibitor = mouse TRPC6 channel inhibitors, primary screen, cell-based, HEK293, membrane potential dye; Short transient receptor potential channel 6 (Mus musculus), Q61143; AID 2553, 2010; 310,000 compounds, 1.1% hits; B-score at 10 µM; ACh-evoked depolarization; hits give low values;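 active means B-score under library mean minus 3 SD, initial fluorescence not abnormally high, positive integrated signal ratio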;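 further: B-score derived from integrated fluorescence ratio over the kinetic read; more negative B-score means stronger inhibition of depolarization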
Yeast superoxide = reduction of superoxide in aged yeast, primary screen, HTS; S. cerevisiae aged cells, superoxide DHE fluorescence; hits give low values; superoxide response (% of plate mean), % at 10 µM; 330,000 compounds, 0.18% hits; AID 2690, 2010;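 active means superoxide response under a set limit, about three screen SD below normal, cut at about 65% in these data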;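 further: yeast aged for seven days with compound at 30 °C before DHE staining; 100% = average MFI of all compound-treated wells on the plate with controls excluded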
TRPC4 agonist = activators of mouse TRPC4 channel, primary screen, Fluo4 calcium, HEK293 TRPC4beta/mu-opioid cells | Fluo4 calcium fluorescence; hits give high values | 310,000 compounds, 0.49% hits | B-score at 10 µM | Short transient receptor potential channel 4 (Mus musculus), Q9QUQ5;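 active means B-score above 5 SD of library B-scores, and initial fluorescence ratio not above library mean plus 5 SD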;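 further: positive B-score marks a calcium rise read as TRPC4 activation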
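System – HEK293 cells stably co-expressing mouse TRPC4beta and mu-opioid receptor · Signal – Fluo4 calcium-sensitive dye fluorescence, kinetic, 1 Hz baseline · Benchmarks – buffer (low) and maximal DAMGO (high) · Read-out – B score of integrated fluorescence ratio per well · Incubation – dye loading 45 min room temperature, 110 s kinetic read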
TRPC6 act = mouse TRPC6 channel activators, primary screen, cell-based, HEK293, membrane potential dye; HEK293-TRPC6 membrane potential dye fluorescence; hits give high values; AID 2550, 2010; B-score at 10 µM; 310,000 compounds, 0.13% hits;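 active means B-score of the integrated fluorescence ratio above library mean plus 3 SD, and starting fluorescence ratio within library mean plus 5 SD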;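 further: higher score means more depolarization so channel activation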
HEK293 MPD ctr = parental HEK293 membrane potential modulation, confirmation, counter-screen for TRPC6 modulator project, cell-based. shares compounds with TRPC6 inhibitor. membrane potential dye fluorescence. membrane potential signal change, % at 10 µM. 2,400 compounds, 51% hits. AID 488924, 2010;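 active means membrane potential signal moves up or down beyond 5 SD from buffer-only wells, on both duplicate plates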
HEK293 MPD ctr 2 = parental HEK293 nonspecific activity of TRPC6 modulators, second screen; 2,400 compounds, 14% hits; inhibition, % at 10 µM; membrane potential dye fluorescence; after compound, maximal acetylcholine stimulation; shares compounds with TRPC6 inhibitor;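 active means membrane potential signal drops by more than 5 SD from the mean control signal, in both duplicate plates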;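 further: plate controls were acetylcholine ECmax control wells for no effect and buffer only wells for full effect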
TRPC4 ctr mod = TRPC4 modulation by TRPC6 hit compounds, confirmation, selectivity assay for TRPC6 modulator project, cell-based, HEK293 TRPC4/mu-opioid, membrane potential dye, mouse | AID 488927, 2010 | shares compounds with TRPC6 inhibitor | percent change from control (negative = decrease, positive = increase), % at 10 µM | 2,400 compounds, 69% hits | membrane potential fluorescence;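 active means membrane potential signal moved up or down beyond 5 SD of buffer control wells, in both duplicate plates, actives on both sides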;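 further: plate controls were assay buffer wells for no effect and DAMGO maximal-effect wells for full effect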
TRPC4 ctr inh 2 = mouse TRPC4 off-target activity of TRPC6 modulators, second screen; shares compounds with TRPC6 inhibitor; 2,400 compounds, 55% hits; AID 488928; HEK293 TRPC4/mu-opioid, membrane potential dye fluorescence; stimulated with maximal-effect DAMGO; inhibition, % at 10 µM;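 active means drop in membrane potential signal beyond 5 SD of the control wells in both duplicate plates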;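 further: TRPC4 counter screen for TRPC6 hits run under conditions tuned for TRPC6 not TRPC4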
TRPC6 block conf = mouse TRPC6 channel inhibitors, confirmation, HEK293 cells, membrane potential dye, duplicate. 3,300 compounds, 43% hits. AID 488960, 2010. ACh-evoked depolarization. inhibition, % at 10 µM. shares compounds with TRPC6 inhibitor;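 active means fluorescence ratio falls more than 5 SD below the full-stimulation control mean, in both duplicate runs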;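 further: integrated fluorescence ratio of peak minus minimum over baseline after agonist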
TRPC6 act conf = mouse TRPC6 channel activators, confirmation, HEK293 cells, membrane potential dye, duplicate; activation, % at 10 µM; HEK293-TRPC6 membrane potential dye fluorescence, FDSS; 2,800 compounds, 11% hits; shares compounds with TRPC6 inhibitor;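 active means ratio signal rise beyond 5 SD above unstimulated control wells' mean, seen in both duplicate runs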;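 further: plate controls were buffer EC0 wells for no effect and acetylcholine ECmax response for full effect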
* hit, by the source's call; i = inactive; . = no result given. Only some compounds are listed: those with a hit (about 2.3% of all), similar ones and a draw of the others.

SMILES	TRPC4 PAM	TRPC4 inh	TRPC6 inhibitor	Yeast superoxide	TRPC4 agonist	TRPC6 act	HEK293 MPD ctr	HEK293 MPD ctr 2	TRPC4 ctr mod	TRPC4 ctr inh 2	TRPC6 block conf	TRPC6 act conf
CC[C@@]1(O)C(=O)OCc2c1cc1n(c2=O)Cc2cc3c(CN(C)C)c(O)ccc3nc2-1	i	i	i	122	i	i	.	.	.	.	.	.
O=C(NC(NNc1ccc([N+](=O)[O-])cc1)(C(F)(F)F)C(F)(F)F)c1ccccc1Cl	i	i	i	87	i	i	.	.	.	.	.	.
CN1CCN(c2ccc(S(=O)(=O)N3CCCCC3)cc2NC(=O)COc2ccc(F)cc2)CC1	10*	i	-5.9*	100	i	i	i	i	10%*	74%*	i	i
Oc1ccc(Nc2nc(NCC3CCCO3)c3ccccc3n2)cc1 (stereo not given)	i	i	-6.5*	.	i	i	i	i	-12%*	56%*	38%*	i
CC(=O)N1CCN(c2ccc(N=Cc3c(O)n(Cc4ccccc4)c(=O)[nH]c3=O)cc2)CC1	i	i	-5.6*	.	i	i	188%*	i	-24%*	i	i	i
CCOC(=O)c1ccc2ncc(C(=O)OCC)c(Nc3ccc(N4CCOCC4)cc3)c2c1	i	i	-9.7*	93	i	i	-186%*	i	-46%*	42%*	i	i
Cn1ccnc1C1CCCCN1Cc1nc(Cc2ccccc2F)no1 (stereo not given)	i	i	-5.5*	92	i	i	i	i	i	i	67%*	i
c1ccc(-c2cc3c(N4CCCC4)ncnc3s2)cc1	i	i	i	103	i	i	.	.	.	.	.	.
Cc1cccc(N2CC(O)(c3cccs3)[N+]3=C2CCCC3)c1C (stereo not given)	i	i	i	102	i	i	.	.	.	.	.	.
COc1ccccc1CN1C(=O)CN(C2CCCC2)C(=O)C1c1ccc(F)cc1 (stereo not given)	i	i	i	80	i	i	.	.	.	.	.	.
CCOC(=O)c1c(C)n(C)c2ccc(OC)c(NC(=O)CN3CCN(C(=O)c4ccco4)CC3)c12	i	i	i	97	i	i	.	.	.	.	.	.
O=C(/C=C/c1cn(CC(O)CN2CCCCC2)c2ccccc12)c1ccccc1 (stereo not given)	i	i	-6.4*	.	i	i	294%*	i	i	84%*	74%*	.
N#C/C(=N\Nc1ccccc1Cl)C(=O)c1ccccc1	i	i	i	105	i	i	.	.	.	.	.	.
Cn1c(CN2CCCC2)nc2cc(NC(=O)C3CCCCC3)ccc21	i	i	i	99	i	i	.	.	.	.	.	.
COc1cccc(C2=Nc3cccc4cccc(c34)N2)c1	i	i	-8.1*	84	i	i	-94%*	i	-26%*	74%*	52%*	i
C=CCNC(=O)NC(=O)COC(=O)CNS(=O)(=O)c1ccc(F)c(F)c1F	i	i	i	99	i	i	.	.	.	.	.	.
COCCNc1nc(-c2cc3ccccc3o2)cs1	i	i	i	96	i	i	.	.	.	.	.	.
O=C(CCNC(=O)c1ccccc1Cl)Nc1ccccc1N1CCCC1	i	i	i	113	i	i	.	.	.	.	.	.
O=C(/C=N/O)NCCCN1CCCCCC1	i	i	i	124	i	i	.	.	.	.	.	.
